According to ChEMBL document CHEMBL3784968, “Synthesis and mechanistic aspects of 2-anilinonicotinyl-pyrazolo[1,5-a]pyrimidine conjugates that regulate cell proliferation in MCF-7 cells via estrogen signaling” (2016):
The source made the active and inactive calls. The calls are words filed in the database; no cut-off is given here.

Experiments:
MCF7 [1] = test: Cytotoxicity against human MCF7 cells assessed as cell viability after 24 to 48 hrs by MTT assay; type: functional
How it was run: (§1)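 MTT viability assay in SiHa, HeLa (cervical), MCF-7 (breast) and IMR-32 (neuroblastoma) cells, treated with conjugates over 0.25 to 8 µM for 48 h.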

SiHa = test: Cytotoxicity against human SiHa cells assessed as cell viability after 24 to 48 hrs by MTT assay; type: functional; how it was run: as §1
HeLa = test: Cytotoxicity against human HeLa cells assessed as cell viability after 24 to 48 hrs by MTT assay; type: functional; how it was run: as §1
[2] = Cytotoxicity against human IMR32 cells assessed as cell viability after 24 to 48 hrs by MTT assay; type: functional, IMR-32; how it was run: as §1
MCF7 [3] = test: Cell cycle arrest in human MCF7 cells assessed as accumulation at G1 phase at 16 uM after 48 hrs (reference value: 63%); type: functional
How it was run: (§2)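 MCF-7 breast cancer cells exposed 48 h to 4, 8, 16 or 32 µM; doxorubicin as positive control. Cell cycle phase distribution (G0, G1, S, G2/M) read as percentage of cells; G0 fraction taken as apoptotic cells.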

MCF7 [4] = test: Cell cycle arrest in human MCF7 cells assessed as accumulation at G0 phase at 4 uM after 48 hrs (reference value: 3%); type: functional; how it was run: as §2
MCF7 [5] = test: Cell cycle arrest in human MCF7 cells assessed as accumulation at S phase at 4 uM after 48 hrs (reference value: 9%); type: functional; how it was run: as §2
MCF7 [6] = test: Cell cycle arrest in human MCF7 cells assessed as accumulation at G0 phase at 8 uM after 48 hrs (reference value: 3%); type: functional; how it was run: as §2
MCF7 [7] = test: Down regulation of Bcl-2 expression in human MCF7 cells at 1 uM after 24 hrs by Western blot analysis; type: functional, cell-based
MCF7 [8] = test: Cell cycle arrest in human MCF7 cells assessed as accumulation at S phase at 32 uM after 48 hrs (reference value: 9%); type: functional; how it was run: as §2
MCF7 [9] = test: Cell cycle arrest in human MCF7 cells assessed as accumulation at G2/M phase at 32 uM after 48 hrs (reference value: 25%); type: functional; how it was run: as §2
MCF7 [10] = test: Cell cycle arrest in human MCF7 cells assessed as accumulation at G2/M phase at 16 uM after 48 hrs (reference value: 25%); type: functional; how it was run: as §2
MCF7 [11] = test: Cell cycle arrest in human MCF7 cells assessed as accumulation at G1 phase at 4 uM after 48 hrs (reference value: 63%); type: functional; how it was run: as §2
MCF7 [12] = test: Cell cycle arrest in human MCF7 cells assessed as accumulation at G0 phase at 16 uM after 48 hrs (reference value: 3%); type: functional; how it was run: as §2
MCF7 [13] = test: Down regulation of cyclin D expression in human MCF7 cells at 1 uM after 24 hrs by Western blot analysis; type: functional, cell-based
MCF7 [14] = test: Cell cycle arrest in human MCF7 cells assessed as accumulation at G2/M phase at 8 uM after 48 hrs (reference value: 25%); type: functional; how it was run: as §2
MCF7 [15] = test: Cell cycle arrest in human MCF7 cells assessed as accumulation at G2/M phase at 4 uM after 48 hrs (reference value: 25%); type: functional; how it was run: as §2
MCF7 [16] = test: Down regulation of ER alpha expression in human MCF7 cells at 4 uM after 24 hrs by luciferase reporter gene assay; type: functional, cell-based
How it was run: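 MCF-7 cells first transfected with ERα construct for 48 h, then compound exposure at 4 µM for 24 h; luciferase-based read-out; etoposide and doxorubicin run as standards.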

MCF7 [17] = test: Cell cycle arrest in human MCF7 cells assessed as accumulation at G1 phase at 8 uM after 48 hrs (reference value: 63%); type: functional; how it was run: as §2
MCF7 [18] = test: Down regulation of survivin expression in human MCF7 cells at 1 uM after 24 hrs by Western blot analysis; type: functional, cell-based
MCF7 [19] = test: Cell cycle arrest in human MCF7 cells assessed as accumulation at G1 phase at 32 uM after 48 hrs (reference value: 63%); type: functional; how it was run: as §2
MCF7 [20] = test: Cell cycle arrest in human MCF7 cells assessed as accumulation at G0 phase at 32 uM after 48 hrs (reference value: 3%); type: functional; how it was run: as §2
MCF7 [21] = test: Cell cycle arrest in human MCF7 cells assessed as accumulation at S phase at 16 uM after 48 hrs (reference value: 9%); type: functional; how it was run: as §2
MCF7 [22] = test: Cell cycle arrest in human MCF7 cells assessed as accumulation at S phase at 8 uM after 48 hrs (reference value: 9%); type: functional; how it was run: as §2

Structure (SMILES)	Activity (MCF7 [1])	Activity (SiHa)	Activity (HeLa)	Activity [2]	further results
COc1ccc(Nc2ncccc2C(=O)N2CCN(C(=O)c3cc(-c4ccc(Cl)c(Cl)c4)n4nc(-c5ccccc5)cc4n3)CC2)cc1OC	5.95 µM	3.73 µM	5.11 µM	7.15 µM	–
COc1cc(Nc2ncccc2C(=O)N2CCN(C(=O)c3cc(-c4ccc(Cl)c(Cl)c4)n4nc(-c5ccccc5)cc4n3)CC2)cc(OC)c1OC	5.38 µM	3.65 µM	4.52 µM	5.62 µM	–
COc1ccc(Nc2ncccc2C(=O)N2CCN(C(=O)c3cc(-c4ccc(Cl)c(Cl)c4)n4nc(-c5ccccc5)cc4n3)CC2)cc1	6.12 µM	3.92 µM	2.64 µM	5 µM	–
COc1ccc(-c2cc(C(=O)N3CCN(C(=O)c4cccnc4Nc4cc(OC)c(OC)c(OC)c4)CC3)nc3cc(-c4ccccc4)nn23)cc1	3.83 µM	6.08 µM	4.24 µM	6.62 µM	–
O=C(c1cc(-c2ccc(F)cc2)n2nc(-c3ccccc3)cc2n1)N1CCN(C(=O)c2cccnc2Nc2ccc(F)cc2)CC1	3.34 µM	7.21 µM	3.86 µM	5.62 µM	–
COc1cc(Nc2ncccc2C(=O)N2CCN(C(=O)c3cc(-c4ccc(F)cc4)n4nc(-c5ccccc5)cc4n3)CC2)cc(OC)c1OC	7.59 µM	4.07 µM	4.31 µM	5 µM	–
COc1cc(-c2cc(C(=O)N3CCN(C(=O)c4cccnc4Nc4ccccc4)CC3)nc3cc(-c4ccccc4)nn23)cc(OC)c1OC	6.93 µM	5.1 µM	2.99 µM	7.25 µM	–
COc1ccc(-c2cc(C(=O)N3CCN(C(=O)c4cccnc4Nc4ccccc4)CC3)nc3cc(-c4ccccc4)nn23)cc1	2.16 µM	3.33 µM	2.43 µM	4.75 µM	Activity (MCF7 [3]): 64%; Activity (MCF7 [4]): 1%; Activity (MCF7 [5]): 9%; Activity (MCF7 [6]): 2%; Activity (MCF7 [7]): Active; Activity (MCF7 [8]): 10%; Activity (MCF7 [9]): 39%; Activity (MCF7 [10]): 25%; Activity (MCF7 [11]): 52%; Activity (MCF7 [12]): 4%; Activity (MCF7 [13]): Active; Activity (MCF7 [14]): 32%; Activity (MCF7 [15]): 37%; Activity (MCF7 [16]): Active; Activity (MCF7 [17]): 57%; Activity (MCF7 [18]): Active; Activity (MCF7 [19]): 38%; Activity (MCF7 [20]): 13%; Activity (MCF7 [21]): 7%; Activity (MCF7 [22]): 9%
COc1ccc(-c2cc(C(=O)N3CCN(C(=O)c4cccnc4Nc4ccc(F)cc4)CC3)nc3cc(-c4ccccc4)nn23)cc1OC	7.02 µM	5.64 µM	3.16 µM	5.87 µM	–
COc1ccc(Nc2ncccc2C(=O)N2CCN(C(=O)c3cc(-c4cc(OC)c(OC)c(OC)c4)n4nc(-c5ccccc5)cc4n3)CC2)cc1OC	4.24 µM	3.73 µM	6.08 µM	5.75 µM	–
COc1ccc(-c2cc(C(=O)N3CCN(C(=O)c4cccnc4Nc4cc(OC)c(OC)c(OC)c4)CC3)nc3cc(-c4ccccc4)nn23)cc1OC	7.34 µM	7.65 µM	4.24 µM	4.88 µM	–
COc1ccc(Nc2ncccc2C(=O)N2CCN(C(=O)c3cc(-c4ccc(F)cc4)n4nc(-c5ccccc5)cc4n3)CC2)cc1OC	2.69 µM	6.62 µM	6.33 µM	5.25 µM	–
COc1ccc(-c2cc(C(=O)N3CCN(C(=O)c4cccnc4Nc4ccc(F)cc4)CC3)nc3cc(-c4ccccc4)nn23)cc1	4.97 µM	5.93 µM	3.79 µM	5.87 µM	–
O=C(c1cc(-c2ccc(F)cc2)n2nc(-c3ccccc3)cc2n1)N1CCN(C(=O)c2cccnc2Nc2ccccc2)CC1	1.79 µM	2.65 µM	2.29 µM	4.65 µM	Activity (MCF7 [3]): 58%; Activity (MCF7 [4]): 1%; Activity (MCF7 [5]): 8%; Activity (MCF7 [6]): 2%; Activity (MCF7 [7]): Active; Activity (MCF7 [8]): 9%; Activity (MCF7 [9]): 39%; Activity (MCF7 [10]): 28%; Activity (MCF7 [11]): 52%; Activity (MCF7 [12]): 5%; Activity (MCF7 [13]): Active; Activity (MCF7 [14]): 33%; Activity (MCF7 [15]): 38%; Activity (MCF7 [16]): Active; Activity (MCF7 [17]): 54%; Activity (MCF7 [18]): Active; Activity (MCF7 [19]): 44%; Activity (MCF7 [20]): 9%; Activity (MCF7 [21]): 8%; Activity (MCF7 [22]): 10%
COc1cccc2c1C(=O)c1c(O)c3c(c(O)c1C2=O)C[C@@](O)(C(=O)CO)C[C@@H]3O[C@H]1C[C@H](N)[C@H](O)[C@H](C)O1 [DOXORUBICIN]	0.473 µM	3.93 µM	1.25 µM	4.5 µM	Activity (MCF7 [3]): 34%; Activity (MCF7 [4]): 1%; Activity (MCF7 [5]): 8%; Activity (MCF7 [6]): 4%; Activity (MCF7 [8]): 10%; Activity (MCF7 [9]): 46%; Activity (MCF7 [10]): 49%; Activity (MCF7 [11]): 44%; Activity (MCF7 [12]): 6%; Activity (MCF7 [14]): 50%; Activity (MCF7 [15]): 48%; Activity (MCF7 [17]): 37%; Activity (MCF7 [19]): 36%; Activity (MCF7 [20]): 8%; Activity (MCF7 [21]): 11%; Activity (MCF7 [22]): 9%
COc1ccc(Nc2ncccc2C(=O)N2CCN(C(=O)c3cc(-c4ccc(OC)c(OC)c4)n4nc(-c5ccccc5)cc4n3)CC2)cc1	2.85 µM	5.1 µM	4.62 µM	5.87 µM	–
COc1ccc(Nc2ncccc2C(=O)N2CCN(C(=O)c3cc(-c4ccc(OC)cc4)n4nc(-c5ccccc5)cc4n3)CC2)cc1	2.93 µM	4.36 µM	3.72 µM	6.37 µM	–
COc1ccc(Nc2ncccc2C(=O)N2CCN(C(=O)c3cc(-c4ccc(F)cc4)n4nc(-c5ccccc5)cc4n3)CC2)cc1	8.08 µM	4.56 µM	6.6 µM	5.37 µM	–
COc1ccc(Nc2ncccc2C(=O)N2CCN(C(=O)c3cc(-c4ccc(OC)c(OC)c4)n4nc(-c5ccccc5)cc4n3)CC2)cc1OC	2.61 µM	5.93 µM	5.7 µM	5.25 µM	–
O=C(c1cc(-c2ccc(Cl)c(Cl)c2)n2nc(-c3ccccc3)cc2n1)N1CCN(C(=O)c2cccnc2Nc2ccccc2)CC1	5.3 µM	5.93 µM	2.57 µM	7.87 µM	–
COc1ccc(Nc2ncccc2C(=O)N2CCN(C(=O)c3cc(-c4cc(OC)c(OC)c(OC)c4)n4nc(-c5ccccc5)cc4n3)CC2)cc1	3.02 µM	3.87 µM	2.85 µM	5.87 µM	–
COc1ccc(-c2cc(C(=O)N3CCN(C(=O)c4cccnc4Nc4ccccc4)CC3)nc3cc(-c4ccccc4)nn23)cc1OC	6.12 µM	5.93 µM	2.88 µM	6.5 µM	–
COc1cc(-c2cc(C(=O)N3CCN(C(=O)c4cccnc4Nc4ccc(F)cc4)CC3)nc3cc(-c4ccccc4)nn23)cc(OC)c1OC	6.28 µM	5.25 µM	2.57 µM	5.75 µM	–
O=C(c1cc(-c2ccc(Cl)c(Cl)c2)n2nc(-c3ccccc3)cc2n1)N1CCN(C(=O)c2cccnc2Nc2ccc(F)cc2)CC1	4.73 µM	5.27 µM	4.27 µM	5.87 µM	–
COc1ccc(-c2cc(C(=O)N3CCN(C(=O)c4cccnc4Nc4ccc(OC)c(OC)c4)CC3)nc3cc(-c4ccccc4)nn23)cc1	2.53 µM	3.73 µM	5.87 µM	5.12 µM	–
